What was measured:
[1] = Half life in C57Bl6 mouse at 10 mg/kg, iv administered as single dose; format: ADME, organism-based; conditions: in vivo
Method in brief: (§1)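 C57Bl/6 mice were given single intravenous or oral doses (oral at 10 and 100 mg/kg). Plasma PK parameters were CL, AUC0-inf, t1/2, Cmax and %F.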

[2] = Tmax in Sprague-Dawley rat at 10 to 50 mg/kg, po administered as single dose; format: ADME, organism-based; conditions: in vivo
Method in brief: (§2)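 Sprague-Dawley rats each received one dose of drug, either iv across 10-50 mg/kg or orally at 10, 25 and 50 mg/kg. Plasma pharmacokinetics covered CL, AUC0-inf, t1/2, Cmax and Tmax. Oral bioavailability (%F) was obtained from the oral and iv exposures.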

[3] = Aqueous solubility of the compound at pH 6.5; format: physicochemical
[4] = Clearance in Sprague-Dawley rat at 10 mg/kg, iv administered as single dose; format: ADME, organism-based; conditions: in vivo
Method in brief: (§3)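 Sprague-Dawley rats were given single doses, intravenous at 10–50 mg/kg or oral at 10, 25 and 50 mg/kg. Plasma PK parameters were CL, AUC0-inf, t1/2, Cmax and %F.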

[5] = Permeability across apical to basolateral side in human Caco2 cells; format: ADME, cell-based; conditions: Caco-2, read-out: permeability
[6] = Cmax in Sprague-Dawley rat at 25 mg/kg, po administered as single dose; format: ADME, organism-based; design: dose 25 mg/kg, route oral; conditions: in vivo; method in brief: as §3
[7] = Half life in Sprague-Dawley rat at 10 mg/kg, iv administered as single dose; format: ADME, organism-based; conditions: in vivo; method in brief: as §3
[8] = Half life in dog at 3 mg/kg, iv administered as single dose; format: ADME, organism-based, Canis lupus familiaris; conditions: in vivo
Method in brief: (§4)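 Dogs were dosed once, by iv injection or orally, with oral doses spanning 5 to 50 mg/kg. Plasma pharmacokinetic parameters were derived: CL, AUC0-inf, t1/2, Cmax and %F.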

[9] = AUC (0 to infinity) in C57Bl6 mouse at 50 mg/kg, iv administered as single dose; format: ADME, organism-based; design: dose 50 mg/kg, route intravenous, time infinity; conditions: in vivo; method in brief: as §1
[10] = Cmax in dog at 50 mg/kg, po administered as single dose; format: ADME, organism-based, Canis lupus familiaris; design: dose 50 mg/kg, route oral; conditions: in vivo
Method in brief: (§5)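 Dogs were given single intravenous doses, or oral doses from 5 to 50 mg/kg. Plasma PK parameters were CL, AUC0-inf, t1/2, Cmax and %F.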

[11] = Clearance in Sprague-Dawley rat at 25 mg/kg, iv administered as single dose; format: ADME, organism-based; conditions: in vivo; method in brief: as §3
[12] = AUC (0 to infinity) in Sprague-Dawley rat at 10 mg/kg, iv administered as single dose; format: ADME, organism-based; design: dose 10 mg/kg, time infinity, route intravenous; conditions: in vivo; method in brief: as §3
[13] = Oral bioavailability in dog at 50 mg/kg administered as single dose; format: ADME, organism-based, Canis lupus familiaris; conditions: in vivo; method in brief: as §4
[14] = Half life in Sprague-Dawley rat at 10 mg/kg, po administered as single dose; format: ADME, organism-based; conditions: in vivo; method in brief: as §2
[15] = AUC (0 to infinity) in C57Bl6 mouse at 10 mg/kg, po administered as single dose; format: ADME, organism-based; design: dose 10 mg/kg, time infinity, route oral; conditions: in vivo; method in brief: as §1
[16] = Half life in dog at 10 mg/kg, iv administered as single dose; format: ADME, organism-based, Canis lupus familiaris; conditions: in vivo; method in brief: as §4
[17] = Cmax in C57Bl6 mouse at 10 mg/kg, po administered as single dose; format: ADME, organism-based; design: dose 10 mg/kg, route oral; conditions: in vivo; method in brief: as §1
[18] = AUC (0 to infinity) in dog at 25 mg/kg, iv administered as single dose; format: ADME, organism-based, Canis lupus familiaris; design: dose 25 mg/kg, route intravenous, time infinity; conditions: in vivo; method in brief: as §5
[19] = Half life in Sprague-Dawley rat at 50 mg/kg, po administered as single dose; format: ADME, organism-based; conditions: in vivo; method in brief: as §2
[20] = Toxicity in rat administered twice daily for 28 days with 2 week recovery; conditions: in vivo
Method in brief: (§6)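 Rats and dogs underwent 28-day repeat-dose studies with twice-daily dosing, followed by a 2-week recovery period. The NOAEL (mg/kg/dose BID) was established, and the matching systemic exposure was reported as AUC0-inf.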

[21] = Cmax in dog at 150 mg/kg, po administered as single dose; format: ADME, organism-based, Canis lupus familiaris; design: dose 150 mg/kg, route oral; conditions: in vivo
[22] = Clearance in dog at 25 mg/kg, iv administered as single dose; format: ADME, organism-based, Canis lupus familiaris; conditions: in vivo; method in brief: as §5
[23] = AUC (0 to infinity) in Sprague-Dawley rat at 10 mg/kg, po administered as single dose; format: ADME, organism-based; design: dose 10 mg/kg, route oral, time infinity; conditions: in vivo; method in brief: as §3
[24] = AUC (0 to infinity) in Sprague-Dawley rat at 25 mg/kg, iv administered as single dose; format: ADME, organism-based; design: dose 25 mg/kg, route intravenous, time infinity; conditions: in vivo; method in brief: as §3
[25] = Toxicity in dog administered twice daily for 28 days with 2 week recovery; design: species or system Canis lupus familiaris; conditions: in vivo; method in brief: as §6
[26] = Oral bioavailability in dog at 150 mg/kg administered as single dose; format: ADME, organism-based, Canis lupus familiaris; conditions: in vivo
[27] = Cmax in dog at 5 mg/kg, po administered as single dose; format: ADME, organism-based, Canis lupus familiaris; design: dose 5 mg/kg, route oral; conditions: in vivo; method in brief: as §5
[28] = Half life in Sprague-Dawley rat at 25 mg/kg, po administered as single dose; format: ADME, organism-based; conditions: in vivo; method in brief: as §2
[29] = Half life in C57Bl6 mouse at 10 mg/kg, po administered as single dose; format: ADME, organism-based; conditions: in vivo; method in brief: as §1
[30] = Oral bioavailability in dog at 15 mg/kg administered as single dose; format: ADME, organism-based, Canis lupus familiaris; conditions: in vivo; method in brief: as §4
[31] = Oral bioavailability in dog at 5 mg/kg administered as single dose; format: ADME, organism-based, Canis lupus familiaris; conditions: in vivo; method in brief: as §4
[32] = AUC (0 to infinity) in dog at 5 mg/kg, po administered as single dose; format: ADME, organism-based, Canis lupus familiaris; design: dose 5 mg/kg, time infinity, route oral; conditions: in vivo; method in brief: as §5
[33] = Oral bioavailability in C57Bl6 mouse at 10 mg/kg administered as single dose; format: ADME, organism-based; conditions: in vivo
Method in brief: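 C57Bl/6 mice received a single oral dose of 10 or 100 mg/kg, with iv dosing run for comparison. Plasma AUC0-inf, t1/2, Cmax and oral bioavailability (%F) were determined.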

[34] = Half life in dog at 1 mg/kg, iv administered as single dose; format: ADME, organism-based, Canis lupus familiaris; conditions: in vivo; method in brief: as §4
[35] = AUC (0 to 12 hrs) in dog at 200 mg/kg administered twice daily for 28 days with 2 week recovery; format: ADME, organism-based, Canis lupus familiaris; design: dose 200 mg/kg, time < 12 hr; conditions: in vivo
[36] = Clearance in dog at 3 mg/kg, iv administered as single dose; format: ADME, organism-based, Canis lupus familiaris; conditions: in vivo; method in brief: as §5

**Q.** Which results are given for O[C@H](C[C@H]1c2c(F)cccc2-c2cncn21)[C@H]1CC[C@H](O)CC1 [NAVOXIMOD]?
**A.** half-life [1]: 3.9 h; Tmax [2]: 0.5 h; solubility [3]: > 200 µM; clearance [4]: 2.68 L/h/kg; Papp A→B [5]: 227 nm/s; Cmax [6]: 6.42 µg/mL; half-life [7]: 1.44 h; half-life [8]: 1.6 h; AUC(0-inf) [9]: 34.6 µg·h/mL; Cmax [10]: 7.86 µg/mL; clearance [11]: 1.92 L/h/kg; AUC(0-inf) [12]: 3.93 µg·h/mL; bioavailability [13]: 43%; half-life [14]: 1.05 h; AUC(0-inf) [15]: 3.78 µg·h/mL; half-life [16]: 4.8 h; Cmax [17]: 2.26 µg/mL; AUC(0-inf) [18]: 10.1 µg·h/mL; half-life [19]: 1.06 h; NOAEL at 28 days [20]: 250 mg/kg; Cmax [21]: 40.5 µg/mL; clearance [22]: 2.48 L/h/kg; AUC(0-inf) [23]: 1.63 µg·h/mL; AUC(0-inf) [24]: 13.4 µg·h/mL; NOAEL at 28 days [25]: 200 mg/kg; bioavailability [26]: 71.8%; Cmax [27]: 0.132 µg/mL; half-life [28]: 1.15 h; half-life [29]: 1.2 h; bioavailability [30]: 22.3%; bioavailability [31]: 13.7%; AUC(0-inf) [32]: 0.207 µg·h/mL; bioavailability [33]: 69%; half-life [34]: 2.2 h; AUC at 12 h [35]: 22.6 µg·h/mL; clearance [36]: 3.37 L/h/kg
